Four compounds from ChEMBL document CHEMBL1944589, “Identification of novel SAR properties of the Jak2 small molecule inhibitor G6: significance of the para-hydroxyl orientation” (2012) can be followed below.

Test [1] relates to HEL. Description: Growth inhibition of human HEL cells expressing Jak2 V617F mutation at 0.03 to 30 uM after 72 hrs by trypan blue exclusion B assay. Format: functional, cell-based. The essentials:
(§1)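 HEL cells were incubated with graded compound concentrations for 72 h. Viability was determined by trypan blue exclusion.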

Test [2] concerns HEL. In words: Cell cycle arrest in human HEL cells assessed as decrease in cell population at G1 phase at 10 uM after 24 hrs by flow cytometric analysis. Format: functional, cell-based. The essentials: (§2)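 HEL cells were exposed to 10 μM of each compound for 24 h. DNA content was then analyzed by flow cytometry. Data come from two experiments, each measured in triplicate.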
The subject of test [3] is HEL. Description: Cell cycle arrest in human HEL cells assessed as increase in cell population at G2 phase at 10 uM after 24 hrs by flow cytometric analysis. The format is functional, cell-based. The method in brief: as §2
(A flow cytometer gives signals particle by particle.)

Test [4] has as its system HEL. Description: Cell cycle arrest in human HEL cells assessed as accumulation at G2/M phase at 10 uM after 24 hrs by flow cytometric analysis. Format: functional, cell-based. The method in brief: as §2
Test [5] relates to HEL. Description: Cell cycle arrest in human HEL cells assessed as decrease in cyclin A expression at 25 uM after 24 hrs by Western blot analysis. The format is functional, cell-based. The essentials: (§3)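 HEL cells were exposed to 25 μM of each compound for 24 h. Lysates were immunoblotted for cyclin A, cyclin B1 and CDK1, with β-actin as the loading control. Two independent experiments were run.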
On the technique in general: A western blot detects proteins with antibodies after separation by electrophoresis.

Test [6] concerns HEL. In words: Cell cycle arrest in human HEL cells assessed as effect on cyclin B1 expression at 25 uM after 24 hrs by Western blot analysis. Format: functional, cell-based. The method in brief:
as §3

Test [7] relates to HEL. Description: Cell cycle arrest in human HEL cells assessed as effect on CDK1 expression at 25 uM after 24 hrs by Western blot analysis. The format is functional, cell-based. The method in brief:
as §3

Test [8] relates to HEL. In words: Induction of apoptosis in human HEL cells at 10 uM after 48 hrs by annexinV-propidium iodide staining-based flow cytometric analysis. The format is functional, cell-based. The essentials:
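HEL cells were exposed to 10 μM of each compound for 48 h, then stained with Annexin V and propidium iodide and analyzed by flow cytometry. Early apoptosis was scored as Annexin V-positive, PI-negative. Data come from two independent experiments, each in triplicate.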

Test [9] relates to HEL. In words: Induction of apoptosis in human HEL cells assessed as cleavage of PARP at 25 uM after 24 hrs by Western blot analysis. Format: functional, cell-based. The method in brief:
(§4)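 HEL cells were exposed to 25 μM of each compound for 24 h. Cleavage of PARP, caspase-3, Bid and Bim was assessed by Western blot. Two experiments were run for each blot.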

In test [10] the test system is HEL. Description: Induction of apoptosis in human HEL cells assessed as cleavage of caspase-3 at 25 uM after 24 hrs by Western blot analysis. The format is functional, cell-based. The method in brief:
as §4

In test [11] the test system is Bone marrow cell. In words: Anticolonegic activity in mouse bone marrow cells expressing Jak2 V617F mutation assessed as decrease in number of erythroid burst forming units at 25 uM after 24 hrs and measured on day 6. The format is functional, cell-based. The essentials: (§5)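 Bone marrow cells taken from 6-month-old Jak2-V617F transgenic mice were incubated ex vivo in medium containing 25 μM of each compound for 0, 12 or 24 h. Cells were then washed, plated in methylcellulose (semi-solid) medium and cultured for 6 further days. BFU-E and CFU-GM colonies were counted. Each condition was run in duplicate and compared with the 0 h condition.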

The test system of test [12] is Bone marrow cell. In words: Anticolonegic activity in mouse bone marrow cells expressing Jak2 V617F mutation assessed as decrease in number of granulocyte/macrophage colony forming units at 25 uM after 24 hrs and measured on day 6. Format: functional, cell-based. The method in brief:
as §5

Test [13] relates to Bone marrow cell. In words: Anticolonegic activity in mouse bone marrow cells expressing Jak2 V617F mutation assessed as decrease in number of erythroid burst forming units at 25 uM after 12 hrs and measured on day 6. Format: functional, cell-based. The method in brief:
as §5

The subject of test [14] is Bone marrow cell. Description: Anticolonegic activity in mouse bone marrow cells expressing Jak2 V617F mutation assessed as decrease in number of granulocyte/macrophage colony forming units at 25 uM after 12 hrs and measured on day 6. The format is functional, cell-based. The essentials: as §5
Test [15] has as its target Tyrosine-protein kinase JAK2 (Homo sapiens) (UniProt O60674). In words: Jak2 autophosphorylation at 2.5 uM after 30 mins by Western blot analysis as % of control.
For test [16] the target is unchanged. In words: Jak2-mediated GST-STAT1 phosphorylation at 2.5 uM after 30 mins by Western blot analysis as % of control.
The subject of test [17] is HEL. In words: Growth inhibition of human HEL cells expressing Jak2 V617F mutation after 72 hrs by trypan blue exclusion B assay. Format: functional, cell-based. The essentials:
as §1

Test [18] concerns HEL. Description: Growth inhibition of human HEL cells expressing Jak2 V617F mutation at 0.03 to 30 uM by trypan blue exclusion B assay. The format is functional, cell-based. As to conditions: TDE = time-dependent effect.
Test [19] has as its system HEL. Description: Growth inhibition of human HEL cells expressing Jak2 V617F mutation at 0.85 uM after 72 hrs by trypan blue exclusion B assay. The format is functional. The following applies: read-out: GI. The essentials: as §1
Test [20] relates to HEL. In words: Growth inhibition of human HEL cells expressing Jak2 V617F mutation at 0.03 to 30 uM at 24 to 72 hrs by trypan blue exclusion B assay. Format: functional, cell-based.
Test [21] concerns BaF3. In words: Growth inhibition of mouse BAF3 cells expressing Jak2 […] mutation after 72 hrs by MTS assay. Format: functional, cell-based. The essentials:
(§6)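 Ba/F3 cells expressing EpoR and Jak2-V617F were incubated with graded compound concentrations for 72 h. Viability was read by MTS assay. Data come from two independent experiments, each in triplicate.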
On the technique in general: Tetrazolium assays rely on reduction of a dye to a coloured formazan, in cell work by metabolically active cells.

Test [22] relates to BaF3. Description: Growth inhibition of mouse BAF3 cells expressing Jak2 V617 mutation at 0.03 to 30 uM by MTS assay. The format is functional, cell-based. The following applies: TDE = time-dependent effect. The method in brief:
as §6

In test [23] the target is Tyrosine-protein kinase JAK2 (Homo sapiens) (UniProt O60674). Description: Inhibition of Jak2-mediated STAT5 phosphorylation at Try694 in human HEL cells at 25 uM after 24 hrs by Western blot analysis. Format: cell-based. The essentials: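 HEL cells were exposed to 25 μM of each compound for 24 h. Lysates were immunoprecipitated for STAT5 and phospho-STAT5 was detected by Western blot. Densitometry expressed phospho-STAT5 as percent of total, normalized to the DMSO control; n = 4.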

Test [24] concerns HEL. In words: Induction of apoptosis in human HEL cells assessed as cleavage of Bim at 25 uM after 24 hrs by Western blot analysis. The format is functional, cell-based. The method in brief: as §4
The subject of test [25] is HEL. Description: Induction of apoptosis in human HEL cells assessed as cleavage of Bid at 25 uM after 24 hrs by Western blot analysis. Format: functional, cell-based. The method in brief: as §4
Test [26] concerns BaF3. In words: Growth inhibition of mouse BAF3 cells expressing Jak2 V617 mutation at 30 uM after 72 hrs by MTS assay. Format: functional, cell-based. The method in brief: as §6

Active and inactive are the calls of the source. The rule behind the calls is not given here.

Sequence of Tyrosine-protein kinase JAK2 (Homo sapiens) (O60674 whole entry): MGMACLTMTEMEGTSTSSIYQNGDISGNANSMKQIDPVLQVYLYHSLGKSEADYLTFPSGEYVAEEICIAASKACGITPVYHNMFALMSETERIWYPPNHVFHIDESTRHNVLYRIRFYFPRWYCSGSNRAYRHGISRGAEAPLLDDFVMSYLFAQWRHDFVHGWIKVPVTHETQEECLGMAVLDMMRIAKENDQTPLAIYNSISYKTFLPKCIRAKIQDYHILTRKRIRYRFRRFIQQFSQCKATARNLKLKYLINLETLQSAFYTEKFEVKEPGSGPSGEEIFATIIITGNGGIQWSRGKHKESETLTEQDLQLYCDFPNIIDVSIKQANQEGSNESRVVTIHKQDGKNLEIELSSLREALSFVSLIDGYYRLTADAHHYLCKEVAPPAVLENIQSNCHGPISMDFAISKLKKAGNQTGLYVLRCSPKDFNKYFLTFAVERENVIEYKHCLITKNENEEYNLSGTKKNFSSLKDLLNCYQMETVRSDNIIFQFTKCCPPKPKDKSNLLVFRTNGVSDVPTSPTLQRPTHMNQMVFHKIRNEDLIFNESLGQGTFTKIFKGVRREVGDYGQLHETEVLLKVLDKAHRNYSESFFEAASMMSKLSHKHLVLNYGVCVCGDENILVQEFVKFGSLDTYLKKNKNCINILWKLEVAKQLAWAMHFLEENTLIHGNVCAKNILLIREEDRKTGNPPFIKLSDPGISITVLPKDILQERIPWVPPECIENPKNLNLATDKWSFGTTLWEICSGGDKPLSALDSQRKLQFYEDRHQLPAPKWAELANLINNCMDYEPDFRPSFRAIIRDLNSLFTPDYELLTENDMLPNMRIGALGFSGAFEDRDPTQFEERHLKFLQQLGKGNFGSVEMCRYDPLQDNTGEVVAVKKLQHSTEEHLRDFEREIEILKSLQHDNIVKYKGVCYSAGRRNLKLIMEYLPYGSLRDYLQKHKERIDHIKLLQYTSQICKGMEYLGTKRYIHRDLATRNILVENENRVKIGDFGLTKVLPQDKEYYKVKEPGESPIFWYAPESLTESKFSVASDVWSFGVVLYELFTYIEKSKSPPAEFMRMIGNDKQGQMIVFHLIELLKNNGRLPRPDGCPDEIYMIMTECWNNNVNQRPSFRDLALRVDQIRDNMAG

As for `C/C(=C(/C)c1ccc(CN(C)C)c(O)c1)c1ccc(CN(C)C)c(O)c1`, the “growth inhibition (GI)” value in the test on HEL [1] is “Active”. The outcome in the test on HEL [2], with HEL [3], in the test with HEL [4], in the test with HEL [5], in the test on HEL [8] and with HEL [9] was Active. Besides, the result in the test with HEL [10], in the test on Bone marrow cell [11], in the test on Bone marrow cell [12], in the test on Bone marrow cell [13] and in the test on Bone marrow cell [14] was Active. Further, the outcome in the test with HEL [6] and in the test on HEL [7] was inactive. Moreover, the residual activity (as a rule, the signal under treatment as a percentage of the control signal) in test [15] stood at 98.4%; in [16], 104%.
As for `CN(C)Cc1cc(/C=C/c2ccc(O)c(CN(C)C)c2)ccc1O`, the “growth inhibition (GI)” value was “Dose-dependent effect” with HEL [17], “tde” in the test with HEL [18], “Dose-dependent effect” in the test on BaF3 [21] and “tde” with BaF3 [22]. Also, the inhibition of growth at 0.85 µM in the test with HEL [19] came out at 50%. Also, in the test on HEL [20], the “growth inhibition (GI)” value is “Active”. Besides, the inhibition entry in test [23] is “Active”. Moreover, the outcome in the test with HEL [2], in the test with HEL [3], in the test on HEL [4], in the test on HEL [5], with HEL [8] and with HEL [9] was Active. For the same compound, the outcome in the test on HEL [10], in the test on HEL [24], with HEL [25], with Bone marrow cell [11], in the test on Bone marrow cell [12] and in the test on Bone marrow cell [13] was Active. Also, the outcome in the test on Bone marrow cell [14] was Active. The outcome with HEL [6] and with HEL [7] was inactive. The results for the residual activity in test [15] and in test [16] were 44.2% and 71.5%, respectively.
On to `C/C(=C(/C)c1ccc(O)c(CN(C)C)c1)c1ccc(O)c(CN(C)C)c1`, for which the “growth inhibition (GI)” value in the test with HEL [1] was “Active”. Besides, the result with HEL [5], with HEL [6] and with HEL [7] was inactive. Further, the outcome with HEL [8], with HEL [9], with Bone marrow cell [11] and in the test on Bone marrow cell [12] was Active. The residual activity in test [15] and in test [16] was 89.1% in each case.
In the case of `CN(C)Cc1ccc(/C=C/c2ccc(CN(C)C)c(O)c2)cc1O`, the “growth inhibition (GI)” value in the test with HEL [1] and with BaF3 [26] was “Active” throughout. Further, the result in the test with HEL [5], in the test with HEL [6], in the test on HEL [7], in the test with HEL [8] and with HEL [9] was inactive. In addition, the result with Bone marrow cell [12] was Active. The residual activity worked out at 94.4% in test [15] and 93.3% in test [16].
